# Experimental data collected from several papers.
# Compare with care: the assays were run in different laboratories.
# Read-out: cell growth or viability
Structure (SMILES),cell line,method,tested at,time,quantity,result
CNCCC(=O)Nc1ccccc1/N=c1\cc(-c2ccc3nc(N)oc3c2)oc2ccccc12,A549,CCK-8,1 µM,,inhibition,7.88%
CCCCCCCCCCCCCCCCCCOc1ccc(CC(=O)OCC[N+]2(C)CCOCC2)cc1,NCI-H522,SRB,10 µM,,inhibition,5.79%
COc1ccc(C=NNC(=O)c2nc3ccccc3s2)cc1OS(C)(=O)=O,PC-3,MTT,100 µM,48 h,cell death,44.5%
CCc1nc(C(N)=O)c(Nc2ccc(N3CCC(N4CCN(C)CC4)CC3)c(OC)c2)nc1NC1CCOCC1,EOL1,,,72 h,GI50,0.07 µM
CCCCCCCCCCCCCCCCCCOc1cccc(CC(=O)OCC[N+]2(C)CCCCC2)c1,NCI-H522,SRB,10 µM,,inhibition,28.5%
Cc1n[nH]c2ccc3nc(-c4ccc(C(=O)NCCN(C)C)cc4)c4c(c3c12)CCCCC4,EOL1,,,72 h,GI50,0.107 µM
CCCCCCCCCCCCCCCCCCOc1ccc(CC(=O)OCC[N+]2(C)CCCCC2)cc1,NCI-H522,SRB,10 µM,,inhibition,10.8%
Cc1n[nH]c2ccc3nc(-c4ccc(C(=O)NCCN(C)C)cc4F)c4c(c3c12)CCCC4,EOL1,,,72 h,GI50,0.089 µM
NCCC(=O)Nc1cccc(/N=c2\cc(-c3ccc4c(c3)OCO4)oc3ccccc23)c1,A549,CCK-8,1 µM,,inhibition,-1.71%
Cc1nc(NC(=O)N2CCC[C@H]2C(N)=O)sc1-c1ccnc(C(C)(C)C(F)(F)F)c1,NCI-H1048,ATP luminescence,,5 days,EC50,0.611 µM
CCCCCCCCCCCCCCCCCCOc1ccccc1CC(=O)OCC[N+]1(C)CCOCC1,NCI-H522,SRB,10 µM,,inhibition,60.1%
C=C(NC(=O)C(=C)NC(=O)c1csc(C2=N[C@@H]3c4csc(n4)[C@H]4NC(=O)c5csc(n5)[C@H]([C@](C)(O)[C@@H](C)O)NC(=O)[C@H]5CSC(=N5)/C(=C/C)NC(=O)[C@H]([C@@H](C)O)NC(=O)c5csc(n5)[C@]3(CC2)NC(=O)[C@H](C)NC(=O)C(=C)NC(=O)[C@H](C)NC(=O)[C@H]([C@@H](C)CC)N[C@@H]2C=Cc3c([C@H](C)O)cc(nc3[C@H]2O)C(=O)O[C@@H]4C)n1)C(N)=O,PC-3,,,,EC50,54.6 µM
O=C(NN=Cc1ccc(O)cc1)c1nc2ccccc2s1,PC-3,MTT,100 µM,48 h,cell death,39.6%
CCC/C(=C\C1=C(OC)C(=O)c2ccccc2C1=O)C(=O)N(CC)CC,HUVEC,resazurin,,48 h,GI50,2.7 µM
NCCC(=O)Nc1ccccc1/N=c1\cc(-c2ccc3c(c2)OCO3)oc2ccccc12,A549,CCK-8,1 µM,,inhibition,3.27%
Cc1nc(Nc2ncc(C(=O)Nc3c(C)cccc3Cl)s2)cc(N2CC[C@H](O)C2)n1,MEG-01,ATP luminescence,10 µM,72 h,inhibition,93%
CCCCCCCCCCCCCCCCCCOc1ccccc1CC(=O)OCC[N+](C)(C)C,NCI-H522,SRB,10 µM,,inhibition,97.8%
CN(C)CCNC(=O)c1ccc(-c2nc3ccc4[nH]ncc4c3c3c2CCCCC3)cc1,EOL1,,,72 h,GI50,0.143 µM
O=c1[nH]cc(F)c(=O)[nH]1,PC-3,MTT,100 µM,48 h,cell death,10.7%
Nc1nc2ccc(-c3c/c(=N\c4ccccc4NC(=O)CCN4CCOCC4)c4ccccc4o3)cc2o1,A549,CCK-8,1 µM,,inhibition,16.4%
CCCCCCCCCCCCCCCCCCOc1cccc(CC(=O)OCC[N+]2(C)CCCC2)c1,NCI-H522,SRB,10 µM,,inhibition,36.6%
CS(=O)(=O)NCCC(=O)Nc1ccccc1/N=c1\cc(-c2ccc3nc(N)oc3c2)oc2ccccc12,A549,CCK-8,1 µM,,inhibition,-5.4%
CCCCCCCCCCCCCCCCCCOc1cccc(CC(=O)OCC[N+]2(C)CCOCC2)c1,NCI-H522,SRB,10 µM,,inhibition,16.9%
NCCC(=O)Nc1ccccc1/N=c1\cc(-c2ccc3nc(N)oc3c2)oc2ccccc12,A549,CCK-8,1 µM,,inhibition,18.6%
Cc1n[nH]c2ccc3nc(-c4ccc(C(=O)NCCN(C)C)cc4F)c4c(c3c12)CCCCC4,EOL1,,,72 h,GI50,0.072 µM
